Screening data deposited in PubChem BioAssay by several laboratories.
UPR XBP1 act = activators of adaptive arm of unfolded protein response (XBP1); CHO-XBP1 luciferase reporter, IRE1-XBP1 UPR activation, luminescence; percent of tunicamycin response, DMSO as zero; activation, % at 20 µM; actives 0.33% (n = 330,000); AID 463104;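 active = versus positive control, 20 µM dose yields 30% or more activation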
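Material: CHO-XBP1 cells stably carrying IRE1-XBP1-driven luciferase reporter / Amount: 1000 cells per well / Compound: 20 µM, 1% DMSO / Times: 6 h treatment, 37 °C / Detection: luciferase luminescence / Measure: % activation of reporter signal versus tunicamycin and DMSO controls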
CHOP inhibitor = CHOP inhibition in unfolded protein response. inhibition, % at 10 µM. CHO-K1 CHOP-promoter luciferase, tunicamycin-induced, 15-18 h. actives 3.8% (n = 220,000);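 active = compounds that reduced the stress-induced luciferase reporter signal by more than about 70% of percent inhibition, limit read from the data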
UPR CHOP act = activators of apoptotic arm of unfolded protein response (CHOP); CHO-CHOP luciferase reporter, UPR activation, luminescence; percent of tunicamycin response over DMSO baseline; activation, % at 10 µM; actives 0.34% (n = 330,000); AID 449763;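 active = at 10 µM dose, activation of 40% or more, normalized to positive control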
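System: CHO-CHOP luciferase reporter cell line | Buffer or medium: F12 medium containing 10% fetal bovine serum | Doses: One dose, 10 µM in 0.5% DMSO | Times: 6 h compound exposure at 37 °C after overnight seeding | Signal: Luciferase luminescence | Read-out: % activation vs tunicamycin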
Hep lipid drop = hepatic lipid droplet formation modulation; AID 1656; AML12 mouse hepatocytes, oleate lipid droplets, BODIPY imaging; actives 0.4% (n = 240,000); inhibition, % at 6.5 µM;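 active = lipid droplet intensity inhibited by at least 50%, with more than 500 cells counted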
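Material – mouse AML12 hepatocyte cell line, fixed after treatment · Compound dosing – one dose, 6.5 µM compound · Times – compound with oleate, overnight · Measured by – Image-based BODIPY and DAPI two-channel analysis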
ANO1 activ = activators or potentiators of mouse TMEM16A chloride channel. AID 623877. Q8BHY3. actives 0.3% (n = 340,000). HEK293 TMEM16A/YFP-H148Q/I152L, iodide quench fluorescence; stronger effect = lower value. B-score at 10 µM;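 active = fluorescence-ratio B-score plate-corrected deviation score at least 3 library SD below zero, with starting fluorescence score within 5 deviations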;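 also: channel opened by trigger with iodide after compound preincubation; score built on the fluorescence ratio of max minus min over baseline; more negative score means more quench and so TMEM16A activation or potentiation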
Target sequence (Q8BHY3 whole entry, looked up): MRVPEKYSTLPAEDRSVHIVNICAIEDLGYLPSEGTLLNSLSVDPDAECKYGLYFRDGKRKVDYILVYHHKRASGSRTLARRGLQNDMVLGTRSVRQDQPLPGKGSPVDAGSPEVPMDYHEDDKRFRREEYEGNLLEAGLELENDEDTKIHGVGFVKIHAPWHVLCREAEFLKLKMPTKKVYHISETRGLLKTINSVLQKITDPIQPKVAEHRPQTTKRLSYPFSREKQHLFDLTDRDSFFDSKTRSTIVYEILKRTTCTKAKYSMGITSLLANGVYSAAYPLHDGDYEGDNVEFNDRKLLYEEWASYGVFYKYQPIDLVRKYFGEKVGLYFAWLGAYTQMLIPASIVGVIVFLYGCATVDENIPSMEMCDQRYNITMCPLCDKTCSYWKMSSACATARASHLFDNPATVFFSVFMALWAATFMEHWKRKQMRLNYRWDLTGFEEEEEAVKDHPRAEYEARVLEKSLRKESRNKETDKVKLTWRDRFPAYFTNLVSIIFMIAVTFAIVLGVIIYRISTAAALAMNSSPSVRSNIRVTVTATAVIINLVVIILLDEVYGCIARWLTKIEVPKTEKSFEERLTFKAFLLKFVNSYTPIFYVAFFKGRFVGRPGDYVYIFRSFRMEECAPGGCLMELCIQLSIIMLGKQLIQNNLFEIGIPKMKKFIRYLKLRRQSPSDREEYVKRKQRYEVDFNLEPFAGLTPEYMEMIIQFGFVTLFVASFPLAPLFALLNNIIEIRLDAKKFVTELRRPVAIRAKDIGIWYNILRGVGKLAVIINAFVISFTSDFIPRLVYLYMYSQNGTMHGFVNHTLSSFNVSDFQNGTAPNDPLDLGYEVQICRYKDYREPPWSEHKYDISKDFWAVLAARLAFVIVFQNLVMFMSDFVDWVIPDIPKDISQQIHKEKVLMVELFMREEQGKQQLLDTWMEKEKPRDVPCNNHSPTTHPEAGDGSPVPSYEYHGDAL
TMEM16A inh = inhibitors of mouse TMEM16A calcium-activated chloride channel; HEK293 TMEM16A/YFP iodide influx fluorescence, ionomycin; Q8BHY3; actives 1.2% (n = 310,000); AID 588511; normalized B-score (activity score, 25-100; higher = stronger inhibition) at 10 µM;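 active = ratio plate-corrected score three or more library SD toward inhibition, starting fluorescence score within five deviations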;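 also: score derived from kinetic fluorescence span divided by baseline fluorescence per well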
Each line names hits and unclear results; the compound was inactive in the other large screens. Compounds with a hit are over-represented: about 4.2% of the library has one in this group of screens.

CNc1c([N+](=O)[O-])cnn1-c1ccc(F)cc1	none
CC(=O)c1ccsc1-c1c(C)cc2oc(=O)cc(-c3ccccc3)c2c1C	none (no result: CHOP inhibitor, Hep lipid drop, ANO1 activ, TMEM16A inh)
Cc1cc(C)c2cc(CN(Cc3ccc4c(c3)OCO4)Cc3nnnn3Cc3ccco3)c(=O)[nH]c2c1	CHOP inhibitor 71
CC(NC(=O)C(=O)NCCC1=CCCCC1)c1ccccc1 (stereo not given)	CHOP inhibitor 95
COc1ccc(C(=Cc2ccccc2[N+](=O)[O-])C(=O)O)cc1	none (no result: UPR XBP1 act, CHOP inhibitor, UPR CHOP act, Hep lipid drop, TMEM16A inh)
CCn1c(CSCc2ccc(C)cc2)nnc1SCC(=O)N1CCN(c2ccccc2)CC1	TMEM16A inh 25
CCOC(=O)/C=c1/s/c(=C/c2ccc3cc(OC)ccc3c2)c(=O)n1CC(=O)NCc1ccc2c(c1)OCO2	none (no result: UPR XBP1 act, CHOP inhibitor, UPR CHOP act, Hep lipid drop, TMEM16A inh)
CN=C1SC(CC(=O)Nc2ccccc2F)C(=O)N1/N=C/c1ccc(O)c(OC)c1 (stereo not given)	none
COc1ccc(Nc2nc(C)nc3c2nnn3Cc2ccccc2)cc1OC	none
CN1CCN(C(=O)C2CCN(c3ncc(C(F)(F)F)cc3Cl)CC2)CC1	none
COc1ccc(CCNC(=O)C2CC(c3cc(C(F)(F)F)cc(C(F)(F)F)c3)=NO2)cc1 (stereo not given)	none (no result: Hep lipid drop)
CCn1c2ccc(OC)cc2c2nc3ccccc3nc21	none (no result: ANO1 activ)
CCOc1ccc(N(CC(=O)NCc2ccc(F)cc2)C(=O)c2snc(C(N)=O)c2N)cc1	none (no result: CHOP inhibitor)
ON1C(c2ccc(Cl)cc2Cl)N(O)[C@H]2CCCC[C@H]21 (stereo not given in full)	TMEM16A inh 100 (no result: Hep lipid drop)
COc1ccc(N2C(=O)CSC23C(=O)N2CCCc4cccc3c42)cc1 (stereo not given)	none (no result: Hep lipid drop)
Cc1ccc(S(=O)(=O)N[C@H](C(=O)Oc2ccc3c(C(F)(F)F)cc(=O)oc3c2)c2ccccc2)cc1	CHOP inhibitor 75 (no result: Hep lipid drop)
O=c1oc2ccccc2cc1-c1cn2ccccc2n1	CHOP inhibitor 94.8
Cc1ccc(-c2nnc3c(C(F)(F)F)nc4ccccc4n23)cc1	none
Cc1ccccc1-n1nnnc1SCc1cc(=O)n2ccsc2n1	none
Clc1ccccc1OCCn1nnc2ccccc21	none (no result: CHOP inhibitor, Hep lipid drop)
O=C(c1cccc(F)c1)N1CCN=C1SCc1cccnc1	CHOP inhibitor 86 (no result: Hep lipid drop)
CCOC(=O)c1sc(NC(=S)NC(=O)C2CCCC2)cc1C	none
FC(F)(F)c1cc(-c2cccs2)nc2nc(N3CCOCC3)sc12	CHOP inhibitor 94
COc1ccc(NC2c3ccccc3C(=O)N2Cc2ccco2)cc1OC (stereo not given)	none
CC(=O)N(C(C)=O)n1c(/C=C/c2cccc([N+](=O)[O-])c2)nc2ccccc2c1=O	CHOP inhibitor 92.8
O=C(O)CC(C(=O)O)N1C(=O)/C(=C/c2ccc(-c3nc4ccccc4s3)o2)SC1=S (stereo not given)	ANO1 activ -7.7
Cc1ccc(C)c(N2CCN(C(=S)NC3CCCCC3)CC2)c1	CHOP inhibitor 79.2
CCCC(=O)Nc1ccc(-c2nc3cc(C)ccc3o2)cc1	none
COc1ccccc1OCCSc1nc2ccc([N+](=O)[O-])cc2s1	TMEM16A inh 100
Cc1ccc(C(=O)N/C(=C\c2ccc(-c3cccc([N+](=O)[O-])c3)o2)C(=O)NCCCN(C)C)cc1	none (no result: CHOP inhibitor)
Fc1ccc(-n2cc(-c3ccccc3)c3c(N4CCOCC4)ncnc32)cc1	CHOP inhibitor 70
Cc1cc(NC(=O)CC(C)(C)C)nc2c1c(=O)oc1ccccc12	CHOP inhibitor 74
CC[C@]12c3[nH]c4cc(-c5ccco5)ccc4c3CCN1C(=O)[C@@H](CC(=O)NCCc1ccccn1)C[C@@H]2C(=O)N1CCN(C(=O)C2CC2)CC1	none (no result: CHOP inhibitor, Hep lipid drop, ANO1 activ, TMEM16A inh)
Cc1nn(CC(=O)NCCCN2CCCC2=O)c(C)c1[N+](=O)[O-]	none (no result: CHOP inhibitor, Hep lipid drop, ANO1 activ, TMEM16A inh)
COc1cccc(NC(=S)N2CCC(NC(=O)c3ccco3)CC2)c1	none (no result: CHOP inhibitor)
Nc1ccc(S(=O)(=O)c2ccc(NC(=O)c3cccnc3)cc2)cc1	none (no result: UPR XBP1 act, CHOP inhibitor, UPR CHOP act, Hep lipid drop, TMEM16A inh)
CC(C)NC[C@@H](O)COc1cccc2ccccc12	none (no result: CHOP inhibitor, Hep lipid drop)
Cc1cc([N+](=O)[O-])nn1CCCC(=O)NC1CCCCC1	none
CCc1ccc2[nH]c(=O)c(CN(Cc3ccccc3)Cc3nnnn3Cc3ccco3)cc2c1	CHOP inhibitor 73
O=C(COc1ccc(Cl)cc1)Nc1nnc(-c2ccc3c(c2)CCCC3)o1	CHOP inhibitor 87
Cc1ccccc1OCC(=O)Nc1ccccc1N1CCCCC1	CHOP inhibitor 89 (no result: Hep lipid drop)
COc1ccccc1C(=O)Nc1nnc(-c2ccc3c(c2)CCCC3)o1	CHOP inhibitor 80 (no result: Hep lipid drop)
Cc1oc(-c2cccc3ccccc23)nc1CN1CCN(c2ncnc3ccccc23)CC1	CHOP inhibitor 82.4
O=C(Nc1nc2c(Br)cc(Br)cc2c(=O)s1)C1CCC1	CHOP inhibitor 91
O=C(O)c1ccccc1NC(=O)C(Cc1ccccc1)N1C(=O)c2ccccc2C1=O (stereo not given)	none (no result: CHOP inhibitor)
Cc1cc(C)n2nc(-c3sccc3-n3c(C)ccc3C)cc2n1	CHOP inhibitor 76 (no result: Hep lipid drop)
CCC(C)c1ccc(C(C)NC(=S)NC2CCCCC2)cc1 (stereo not given)	TMEM16A inh 100 (no result: CHOP inhibitor)
CSc1nc2ccc(NC(=O)c3ccccn3)cc2s1	none (no result: CHOP inhibitor)
CCOC(=O)c1cc(-c2cccc(C(F)(F)F)c2)nc2nc(SC)[nH]c(=O)c12	none
Cc1cc(C)cc(OCC(=O)NNC(=O)c2ccccn2)c1	none (no result: CHOP inhibitor, Hep lipid drop, TMEM16A inh)
COc1ccc2nc(-n3c(O)c(C4=c5ccccc5=NC4=O)[nH]c3=S)sc2c1	CHOP inhibitor 102.7 (no result: UPR XBP1 act, UPR CHOP act)
C[C@H](CO)N1C[C@H](C)[C@@H](CN(C)Cc2ccc(-c3ccccc3)cc2)Oc2c(NC(=O)Nc3ccc4c(c3)OCO4)cccc2C1=O	none (no result: CHOP inhibitor, Hep lipid drop, TMEM16A inh)
Cc1cc(C)nc(NC(=O)c2ccc3c(c2)OCO3)c1	none (no result: ANO1 activ)
Cc1cc(C)c(S(=O)(=O)Nc2ccccc2)c(C)c1	none (no result: UPR XBP1 act, CHOP inhibitor, UPR CHOP act, Hep lipid drop, TMEM16A inh)
CCc1ccc2[nH]c(=O)c(C(c3nnnn3CCOC)N3CCN(c4ccc(F)cc4)CC3)cc2c1 (stereo not given)	none
CC1CN(C(=O)CSc2nnc(-c3cccs3)n2N)CC(C)O1 (stereo not given)	none (no result: CHOP inhibitor, Hep lipid drop, TMEM16A inh)
O=S(=O)(Nc1cccc(-c2nnco2)c1)c1ccc(Cl)cc1	none
